Data set [1] deals with Candida albicans. Description: Antifungal activity against Candida albicans WTBF-50 by microbroth dilution method. Format: functional. The gist of the method:
(§1)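 CLSI microbroth dilution in RPMI 1640 with L-glutamine. MIC values are geometric means of three independent assays.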
(Dilution methods test growth across graded concentrations, often in twofold steps.)

Data set [2] concerns Pichia kudriavzevii. Description: Antifungal activity against Candida krusei WTBF-51 by microbroth dilution method. Format: functional.
Data set [3] has as its system Nakaseomyces glabratus. The data set can be described thus: Antifungal activity against Candida glabrata ATCC 90030 WTBF-86 by microbroth dilution method. In kind it is functional. In short, it runs like this:
as §1

In data set [4] the test system is Candida parapsilosis. Description: Antifungal activity against Candida parapsilosis ATCC 90018 WTBF-88 by microbroth dilution method. In kind it is functional. The following applies: Lodderomyces parapsilosis. The gist of the method:
as §1

For data set [5], the system named is Cryptococcus neoformans. Description: Antifungal activity against Cryptococcus neoformans Cn18 (Serotype C) WTBF-106 by microbroth dilution method. Format: functional. The gist of the method: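 Microbroth dilution per the CLSI protocol, run in Sabouraud Dextrose Broth in place of RPMI. MIC values are geometric means of three independent assays.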
For data set [6], the system named is HeLa. The data set can be described thus: Cytotoxicity against human HeLa cells assessed as cell viability after 72 hrs by MTS assay. Format: cell-based. Background: Tetrazolium dyes change colour on reduction, which living cells bring about.
Data set [7] is described as follows: Metabolic stability in liver microsomes (unknown origin). Format: ADME.

Converted amounts (≈) assume the structure as drawn.

Take `CN(C)CCNC(=N)c1ccc2cc(-c3ccc(-c4cc5ccc(C(=N)NCCN(C)C)cc5[nH]4)cc3)[nH]c2c1.O=C(O)C(F)(F)F`: the MIC – broadly, the lowest concentration found to suppress growth – in data set [1] was determined as 1 µg/mL; in data set [2], 1 µg/mL; in data set [3], 0.63 µg/mL; in data set [4], 0.5 µg/mL; in data set [5] it was 1.97 µg/mL. In addition, in data set [6], the CC50 (as a rule, the concentration giving 50% cytotoxicity) was 5.5 µg/mL. Besides, the Stability result in data set [7] is reported as “Stable”.
On to `CC1CN=C(c2ccc3cc(-c4ccc(-c5cc6ccc(C7=NCC(C)CN7)cc6[nH]5)cc4)[nH]c3c2)NC1.O=C(O)C(F)(F)F` (centres undefined), for which the MIC in data set [1] was found to be 0.5 µg/mL; in data set [2], 0.5 µg/mL; in data set [3], 0.13 µg/mL; in data set [4], 0.25 µg/mL; in data set [5], 0.25 µg/mL. Moreover, the CC50 in data set [6] came out at 5.8 µg/mL. Moreover, the Stability entry in data set [7] is on record as “Stable”.
With `CC(C)NC(=N)c1ccc2cc(-c3ccc(-c4cc5ccc(C(=N)NC(C)C)cc5[nH]4)cc3)[nH]c2c1.O=C(O)C(F)(F)F`, the MIC came out at 0.5 µg/mL in data set [1]; 0.4 µg/mL in data set [2]; 0.2 µg/mL in data set [3]; 0.25 µg/mL in data set [4]; 1.56 µg/mL in data set [5]. Also, the CC50 in data set [6] was determined as 3.5 µg/mL. The Stability result in data set [7] is “Stable”.
For the molecule `CC(=O)O.c1cc2cc(-c3cnc(-c4cc5ccc(C6=NCCCN6)cc5o4)cn3)oc2cc1C1=NCCCN1`, the MIC came out at 20.2 µg/mL in data set [1]; 20.2 µg/mL in data set [2]; 16 µg/mL in data set [3]; 2 µg/mL in data set [4]; 3.13 µg/mL in data set [5]. Also, the cytotoxic concentration (CC50) in data set [6] is over 80 µg/mL. Also, the Stability entry in data set [7] is given as “Stable”.
For the molecule `OC(Cn1cncn1)(Cn1cncn1)c1ccc(F)cc1F` [FLUCONAZOLE], the MIC is at least 32 µg/mL in data set [1]; at least 32 µg/mL in data set [2]; at least 32 µg/mL in data set [3]; 1 µg/mL (≈ 3.27 µM) in data set [4]; 32 µg/mL (≈ 104 µM) in data set [5].
Regarding `CC(=O)O.c1cc2cc(-c3ccc4oc(C5=NCCCN5)cc4c3)[nH]c2cc1C1=NCCCN1`, the MIC in data set [1] turned out to be 0.4 µg/mL; in data set [2] it was 4 µg/mL; in data set [3], 1 µg/mL; in data set [4] it was 0.5 µg/mL; in data set [5] it was 1 µg/mL. Besides, in data set [6], the CC50 was 50.5 µg/mL. Further, in data set [7], the Stability entry is “Stable”.
Regarding `N=C(NC1CCC(O)CC1)c1ccc2cc(-c3ccc(-c4cc5ccc(C(=N)NC6CCC(O)CC6)cc5[nH]4)cc3)[nH]c2c1.O=C(O)C(F)(F)F` (centres undefined), the MIC in data set [1] was found to be 2.52 µg/mL; in data set [2] it was 4 µg/mL; in data set [3], 4 µg/mL; in data set [4], 2 µg/mL; in data set [5] it was 2.48 µg/mL. The CC50 in data set [6] was found to be 29.8 µg/mL. In addition, the Stability entry in data set [7] is listed as “Stable”.
For `CC(=O)O.c1cc2nc(-c3ccc(-c4ccc5cc(C6=NCCCN6)oc5c4)cc3)cn2cc1C1=NCCCN1`, the minimum inhibitory concentration (MIC) in data set [1] is 2 µg/mL; in data set [2], 8 µg/mL; in data set [3] it was 0.31 µg/mL; in data set [4], 2 µg/mL; in data set [5], 2 µg/mL. Moreover, in data set [6], the CC50 was 25.5 µg/mL. Moreover, the Stability result in data set [7] is “Stable”.
Turning to `Nc1nc(=O)[nH]cc1F` [FLUCYTOSINE], the MIC in data set [1] was 1.25 µg/mL (≈ 9.68 µM); in data set [2] it was at least 20 µg/mL; in data set [3] it was 0.31 µg/mL (≈ 2.4 µM); in data set [4], 1.25 µg/mL (≈ 9.68 µM); in data set [5], at least 20 µg/mL.
Consider `CC(=O)N1CCN(c2ccc(OCC3COC(Cn4ccnc4)(c4ccc(Cl)cc4Cl)O3)cc2)CC1` (centres undefined) [KETOCONAZOLE], for which the minimal inhibitory concentration (MIC) in data set [1] is 20.2 µg/mL (≈ 38 µM); in data set [2] it was 4 µg/mL (≈ 7.53 µM); in data set [3] it was at least 32 µg/mL; in data set [4], 0.06 µg/mL (≈ 0.113 µM); in data set [5], 32 µg/mL (≈ 60.2 µM).
As for `c1cc2[nH]c(-c3ccc(-c4cc5ccc(C6=NCCCN6)cc5[nH]4)cc3)cc2cc1C1=NCCCN1`, the MIC in data set [1] stood at 7.87 µg/mL (≈ 16.7 µM); in data set [2] it was 19.8 µg/mL (≈ 41.9 µM); in data set [5], 3.12 µg/mL (≈ 6.6 µM). For the same molecule, the CC50 in data set [6] was found to be 13.6 µg/mL (≈ 28.8 µM). Also, in data set [7], the Stability result is given as “Stable”.
